# This is a sample that favours compounds with a hit; in the whole collection about 1.9% have one here.
# Runt-SMMHC FRET – inhibitors of RUNX1 Runt–CBFb-SMMHC binding, primary screen, biochemical, FRET, Cerulean-Runt, Venus-CBFb-SMMHC, uHTS; Runt-related transcription factor 1 (Homo sapiens) + Core-binding factor subunit beta …; Cerulean-Runt/Venus-CBFb-SMMHC FRET ratio 530/480, 1 h; inhibition, % at 20 µM; 220,000 tested, 0.74% active; AID 1434, 2008;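 active means mean inhibition across duplicate retests at 20 µM reaching about 50%, limit read from the data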;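 further: inhibitors lower the FRET ratio by blocking Runt binding to CBFb-SMMHC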
# RanGTP-Imp inh – inhibitors of RanGTP-importin-beta interaction, primary screen, biochemical, FRET, CFP-Ran, YFP-importin-beta, homogeneous. AID 2216, 2009. inhibition, % (test concentration not listed). 300,000 tested, 1.1% active. Ran GTPase (GTP-bound) - importin-beta complex. cell-free CFP-Ran/YFP-importin-beta FRET ratio;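 active means more than half of the replicate wells show a fall in the fluorescence ratio signal beyond about 16%, limit read from the data, passing the limit was not always enough; inconclusive means exactly half of the replicate wells pass the set limit; inactive means fewer than half of replicates pass the limit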
# Hck-Nef inh – inhibitors of Nef-activated human Hck kinase, primary screen, biochemical, Z-Lyte FRET, 384-well, Hck-YEEI; Tyrosine-protein kinase HCK (Homo sapiens), P08631; Recombinant Hck-YEEI plus Nef, Z-Lyte FRET kinase assay; inhibition, % at 20 µM; 220,000 tested, 0.68% active; AID 463187, 2010;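 active means Hck-Nef kinase inhibition above about 50%, limit read from the data; inactive means inhibition below that limit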
# Runt-CBFb FRET – inhibitors of RUNX1 Runt–CBFb binding, primary screen, biochemical, FRET, Cerulean-Runt, Venus-CBFb, uHTS. Runt-related transcription factor 1 (Homo sapiens) + Core-binding factor subunit beta …. Cerulean-Runt/Venus-CBFb FRET ratio 530/480, 1 h. inhibition, % at 20 µM. 220,000 tested, 0.46% active. AID 1496, 2009;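 active means inhibition over about 50% at 20 µM in the single-dose screen, limit read from the data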
#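 Measured by: fluorescence energy transfer, 422 nm excitation, 530/480 nm emission; test system: Cerulean-tagged RUNX1 Runt domain (FRET donor) fusion protein; buffer or medium: Tris pH 7.5 buffer with BSA; compound: one dose, 20 µM compound, 1% DMSO; times: two 1 h room-temperature incubations shielded from light; benchmarks: unlabeled CBFb 5 µM, positive control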
# TbHK1 inh – Trypanosoma brucei hexokinase 1 inhibitors, primary screen, biochemical, G6PDH-coupled NADH absorbance, MLSCN library; recombinant TbHK1, G6PDH-coupled NADH A340; inhibition, % at 10 µM; 220,000 tested, 0.11% active;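 active means inhibition of 50% or more in the single-dose primary screen; inactive means inhibition below 50%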
# Hck-Nef confirm – retest of Hck:Nef kinase inhibitor hits, confirmation, biochemical, Z-Lyte FRET, 384-well, p-Tyr peptide counterscreen; shares compounds with Hck-Nef inh; Recombinant Hck-YEEI:Nef, Z-Lyte FRET kinase assay; calls only at 10 µM; 1,300 tested, 28% active;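 active means average inhibition of at least 50%, with Z-scores no higher than 3 in both the phospho-tyrosine peptide and fluorescence counterscreens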
# A number is an active result; 0 = inactive; ? = inconclusive; - = no result given; + = active, no number.
SMILES,Runt-SMMHC FRET,RanGTP-Imp inh,Hck-Nef inh,Runt-CBFb FRET,TbHK1 inh,Hck-Nef confirm
Cc1cc2cc(C)c3nnc(SCC(=O)Nc4ccc(S(=O)(=O)N5CCCCC5)cc4)n3c2cc1C,0,0,0,0,0,-
Cc1noc(/C=C/c2ccco2)c1S(=O)(=O)N1CCC(C(=O)N2CCc3ccccc3C2)CC1,0,0,51,0,0,0
CC1(C)OC(=O)C(=Cc2ccc(-c3ccc(Cl)c(C(=O)O)c3)o2)C(=O)O1,0,0,77.3,0,0,0
Cn1nnnc1SCC(=O)Nc1cc(C(=O)O)cc(C(=O)O)c1,0,0,0,0,0,-
COC(=O)c1sc(N)c(C(=O)OC)c1COC(=O)[C@@H](NS(=O)(=O)c1cccc(Cl)c1)C(C)C,0,0,79.3,0,0,+
CCCNC(=O)c1ccccc1NC(=O)CN(c1ccccc1)S(=O)(=O)N(C)C,0,?,0,0,0,-
COc1cc2nc(SCC(=O)NCc3ccco3)n(Cc3ccc(Cl)cc3)c(=O)c2cc1OC,0,0,99.6,0,0,+
N#C/C(=C\c1cn(CC(=O)O)c2ccccc12)C(=O)NCc1ccccc1,-,0,-,-,-,-
CC(C)Oc1ccc(CCNC(=O)CC2C(=O)NCCN2C)cc1 (stereo not drawn),0,0,0,0,0,-
CC1=C(C#N)C(=O)NC(=O)/C1=C/c1ccc(-c2ccc(S(N)(=O)=O)cc2)o1,0,0,51.5,0,0,0
Cc1ccc(C(=O)O)cc1NC(=S)NC(=O)c1ccc(-c2ccc(Cl)cc2)o1,0,0,56,0,0,-
Cc1cccn2c(=O)c(/C=C(\C#N)C(=O)NCc3ccco3)c(N3CCOCC3)nc12,0,0,0,78,0,-
COc1cc(-c2nc(-c3ccc(NC(=O)c4ccc5c(c4)OCO5)cc3)no2)cc(OC)c1OC,0,0,83.8,0,0,+
Cc1c(O)ccc2c(CC(=O)N[C@@H](Cc3ccccc3)C(=O)O)cc(=O)oc12,-,68,-,-,-,-
O=C(NCc1ccco1)/C(=C/c1ccc(Br)cc1)NC(=O)c1ccco1,-,23.0,-,-,-,-
CCc1ccc(N(CC(=O)Nc2nc3ccc(C)cc3s2)S(=O)(=O)c2c(C)noc2C)cc1,0,0,0,0,0,-
Cc1ccc(C)c(NC(=O)Cn2nc(-c3ccccc3)nc2-c2ccccc2)c1,0,0,59,0,0,0
CCOC(=O)c1cc(C(=O)Nc2ccc(C)c(F)c2)nn1C,0,0,106,0,0,0
CC(C)(C)c1ccc(C(=O)NCc2nnc(SCC(=O)NC3CCCCC3)o2)cc1,-,0,-,-,-,-
Cc1nc2cc(N3CCCCC3)c(NC(=O)c3ccncc3)cc2c(=O)n1Cc1ccc(Cl)cc1,0,0,67.4,0,0,0
O=c1[nH]c(CSc2ncnc3sc(-c4ccccc4)cc23)nc2ccccc12,0,0,54,0,0,0
O=C(CSC1=NC(=O)C(c2ccccc2)C(=O)N1)Nc1ccccc1[N+](=O)[O-] (stereo not drawn),0,0,0,0,0,-
O=C(NCCN1CCOCC1)c1cc2c(=O)n3ccccc3nc2n1Cc1ccccc1,0,0,52.3,0,0,0
COc1ccc(C(=O)Nc2ccccc2C(=O)NC(Cc2ccc(O)cc2)C(=O)NNC(=O)c2ccccc2Cl)cc1 (stereo not drawn),0,0,66,0,0,0
CN1/C(=C\C(=O)c2cccc(S(=O)(=O)N3CCCCC3)c2)C(C)(C)c2ccccc21,0,21,0,0,0,-
CCOC(=O)c1cnc2ccc(OCC)cc2c1N1CCN(c2ccccc2OC)CC1,0,0,77.2,0,0,+
O=S1(=O)N=C(Nc2nncs2)c2ccccc21,0,0,0,0,0,-
CC1(C)Cc2c(C#N)c(SCC(=O)c3ccccc3)nc(N3CCOCC3)c2CS1,0,0,0,0,0,-
COc1cccc(C(=O)Nc2nnc(-c3ccccc3)s2)c1,-,0,-,-,-,-
O=C(NNS(=O)(=O)c1ccccc1)c1ccc([N+](=O)[O-])cc1,-,0,-,-,-,-

# High-throughput results: PubChem BioAssay, several laboratories
